According to ChEMBL document CHEMBL1124054, “Synthesis and biological activity of ketomethylene-containing nonapeptide analogues of snake venom angiotensin converting enzyme inhibitors” (J Med Chem, 1988):
Blank lines part the entries; values can stand above or below the molecule they belong to. Starred links: 1 amine or outer side, 2 acyl side, 3 side chain; linkers in the order of their positions; H or OH if unused. Non-standard residues stand in square brackets, D forms with d. Residues, ends and D or L forms follow the SMILES beside them. *: point of attachment. X2 = O=C(CCC(=O)[*:2])[C@H](Cc1ccccc1)N[*:1]; X1 = O=C(CCC(=O)[*:2])[C@@H]1CCCN1[*:1]; X3 = O=C1CCN([*:1])[C@H]1C(=O)[*:2]; Cyclobutanecarbonyl = O=C(C1CCC1)*; pGlu = O=C1CC[C@@H](C(=O)O)N1

What was measured:
[1] = molecular target: Angiotensin-converting enzyme (Oryctolagus cuniculus) (UniProt P12822); test: Inhibition of Angiotensin I converting enzyme from rabbit lung; conditions: read-out: I50
[2] = molecular target: T1, Angiotensin-converting enzyme (Rattus norvegicus, UniProt P47820); test: Inhibition of Angiotensin I converting enzyme in normotensive rat; format: functional; conditions: read-out: I50 (converted)
T1 sequence (P47820 whole entry): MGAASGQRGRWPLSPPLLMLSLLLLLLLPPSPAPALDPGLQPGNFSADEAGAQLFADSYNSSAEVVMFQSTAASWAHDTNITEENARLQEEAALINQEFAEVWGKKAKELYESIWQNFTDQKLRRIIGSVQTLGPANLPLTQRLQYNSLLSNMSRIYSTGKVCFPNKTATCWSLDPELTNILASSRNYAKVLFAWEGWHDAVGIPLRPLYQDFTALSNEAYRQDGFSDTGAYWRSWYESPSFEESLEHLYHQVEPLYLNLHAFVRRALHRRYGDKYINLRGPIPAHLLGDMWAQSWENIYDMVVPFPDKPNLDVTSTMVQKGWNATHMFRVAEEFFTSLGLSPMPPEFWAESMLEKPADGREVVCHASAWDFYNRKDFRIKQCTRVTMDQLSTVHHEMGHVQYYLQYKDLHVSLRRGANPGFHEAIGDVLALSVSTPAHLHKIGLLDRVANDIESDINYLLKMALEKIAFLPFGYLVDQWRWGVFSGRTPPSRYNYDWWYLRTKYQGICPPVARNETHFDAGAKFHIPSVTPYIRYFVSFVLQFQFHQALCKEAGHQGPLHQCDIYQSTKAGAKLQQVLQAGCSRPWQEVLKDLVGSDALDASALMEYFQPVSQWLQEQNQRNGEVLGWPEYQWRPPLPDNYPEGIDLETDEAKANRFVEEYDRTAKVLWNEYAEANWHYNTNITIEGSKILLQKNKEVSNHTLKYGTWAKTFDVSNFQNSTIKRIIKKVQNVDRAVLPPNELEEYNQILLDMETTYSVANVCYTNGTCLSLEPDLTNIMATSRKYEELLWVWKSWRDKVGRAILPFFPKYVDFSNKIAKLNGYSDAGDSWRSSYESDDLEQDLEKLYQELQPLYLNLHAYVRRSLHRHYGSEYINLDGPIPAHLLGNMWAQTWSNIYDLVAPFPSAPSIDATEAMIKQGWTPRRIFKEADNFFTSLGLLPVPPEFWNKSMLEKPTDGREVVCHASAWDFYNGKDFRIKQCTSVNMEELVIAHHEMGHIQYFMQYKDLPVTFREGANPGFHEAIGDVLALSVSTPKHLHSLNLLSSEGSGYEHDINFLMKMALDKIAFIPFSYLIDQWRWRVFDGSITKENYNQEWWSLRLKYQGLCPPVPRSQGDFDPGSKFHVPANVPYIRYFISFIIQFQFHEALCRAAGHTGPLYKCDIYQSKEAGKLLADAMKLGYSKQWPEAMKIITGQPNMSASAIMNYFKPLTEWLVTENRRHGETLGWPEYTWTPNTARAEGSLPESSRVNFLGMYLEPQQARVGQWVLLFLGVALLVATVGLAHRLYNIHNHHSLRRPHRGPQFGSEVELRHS

[3] = tested on: Rattus norvegicus; test: Inhibition of angiotensin I induced blood pressure in normotensive anesthetized rats at 100 ug/kg (i.v.) for 75 min; format: functional
In short: (§1)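 Male Sprague-Dawley normotensive rats (290-540 g), pentobarbital-anesthetized (50 mg/kg ip), intubated. Jugular vein cannulated for iv dosing and carotid artery for blood pressure. Control pressor response to angiotensin I (175 ng/kg iv) taken after vehicle (1 mL/kg). Compound given iv in distilled water or 5% sodium bicarbonate. Angiotensin I challenge repeated at 1.5 to 75 min, rise in pressure compared with control.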

[4] = tested on: Rattus norvegicus; test: Inhibition of angiotensin I induced blood pressure in normotensive anesthetized rats at 3 ug/kg (i.v.) for 5 min; format: functional
In short: as §1

[5] = tested on: Rattus norvegicus; test: Inhibition of angiotensin I induced blood pressure in normotensive anesthetized rats at 100 ug/kg (i.v.) for 5 min; format: functional
In short: as §1

[6] = tested on: Rattus norvegicus; test: Inhibition of angiotensin I induced blood pressure in normotensive anesthetized rats at 100 ug/kg (i.v.) for 1.5 min; format: functional
In short: as §1

[7] = tested on: Rattus norvegicus; test: Inhibition of angiotensin I induced blood pressure in normotensive anesthetized rats at 30 ug/kg (i.v.) for 1.5 min; format: functional
In short: as §1

[8] = tested on: Rattus norvegicus; test: Inhibition of angiotensin I induced blood pressure in normotensive anesthetized rats at 3 ug/kg (i.v.) for 1.5 min; format: functional
In short: as §1

[9] = tested on: Rattus norvegicus; test: Inhibition of angiotensin I induced blood pressure in normotensive anesthetized rats at 100 ug/kg (i.v.) for 60 min; format: functional
In short: as §1

[10] = tested on: Rattus norvegicus; test: Inhibition of angiotensin I induced blood pressure in normotensive anesthetized rats at 100 ug/kg (i.v.) for 30 min; format: functional
In short: as §1

[11] = tested on: Rattus norvegicus; test: Inhibition of angiotensin I induced blood pressure in normotensive anesthetized rats at 30 ug/kg (i.v.) for 30 min; format: functional
In short: as §1

[12] = tested on: Rattus norvegicus; test: Inhibition of angiotensin I induced blood pressure in normotensive anesthetized rats at 3 ug/kg (i.v.) for 10 min; format: functional
In short: as §1

[13] = tested on: Rattus norvegicus; test: Inhibition of angiotensin I induced blood pressure in normotensive anesthetized rats at 30 ug/kg (i.v.) for 10 min; format: functional
In short: as §1

[14] = tested on: Rattus norvegicus; test: Inhibition of angiotensin I induced blood pressure in normotensive anesthetized rats at 30 ug/kg (i.v.) for 5 min; format: functional
In short: as §1

[15] = tested on: Rattus norvegicus; test: Inhibition of angiotensin I induced blood pressure in normotensive anesthetized rats at 100 ug/kg (i.v.) for 10 min; format: functional
In short: as §1

[16] = organism: Rattus norvegicus; test: Time required for 100% degradation in rat intestinal homogenate; format: ADME
In short: (§2)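 Rat small intestine was taken immediately after sacrifice and minced in Krebs Ringer (10 mL/g). Peptide (0.2–0.5 μmol) mixed with homogenate (1.0 mL per μmol), shaken at 37 °C. Degradation followed by TLC.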

[17] = Time required for 100% degradation by trypsin; format: ADME
[18] = Time required for degradation by pepsin (none); format: ADME
[19] = tested on: trypsin; test: Time required for 50% degradation by trypsin; format: ADME; conditions: read-out: Time
[20] = Time required for 50% degradation in rat stomach homogenate; format: ADME; conditions: read-out: Time (converted)
In short: (§3)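 Peptide, partially neutralized with 0.1 N HCl, incubated at 37 °C with 150 mg rat stomach homogenate. Breakdown monitored by TLC.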

[21] = Time required for 50% degradation in rat intestinal homogenate; format: ADME; conditions: read-out: Time (converted)
In short: as §2

[22] = tested on: chymotrypsin; test: Time required for 50% degradation by chymotrypsin; format: ADME; conditions: read-out: Time (converted)
In short: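 Peptide (0.5–1.0 μmol) in 0.1 M Tris, pH 7.8, stirred at room temperature with chymotrypsin (37 units dissolved in 50 mL cold 0.001 N HCl; 0.050 mL per μmol peptide). Degradation followed over time by TLC.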

[23] = organism: Rattus norvegicus; test: Time required for 100% degradation in rat stomach homogenate; format: ADME
In short: as §3

[24] = tested on: Rattus norvegicus; test: Inhibition of angiotensin I induced blood pressure in normotensive anesthetized rats at 10 ug/kg (i.v.) for 30 min; format: functional
In short: as §1

[25] = tested on: Rattus norvegicus; test: Inhibition of angiotensin I induced blood pressure in normotensive anesthetized rats at 1 ug/kg (i.v.) for 5 min; format: functional
In short: as §1

[26] = tested on: Rattus norvegicus; test: Inhibition of angiotensin I induced blood pressure in normotensive anesthetized rats at 10 ug/kg (i.v.) for 60 min; format: functional
In short: as §1

[27] = tested on: Rattus norvegicus; test: Inhibition of angiotensin I induced blood pressure in normotensive anesthetized rats at 10 ug/kg (i.v.) for 1.5 min; format: functional
In short: as §1

[28] = tested on: Rattus norvegicus; test: Inhibition of angiotensin I induced blood pressure in normotensive anesthetized rats at 1 ug/kg (i.v.) for 30 min; format: functional
In short: as §1

[29] = tested on: Rattus norvegicus; test: Inhibition of angiotensin I induced blood pressure in normotensive anesthetized rats at 1 ug/kg (i.v.) for 60 min; format: functional
In short: as §1

[30] = tested on: Rattus norvegicus; test: Inhibition of angiotensin I induced blood pressure in normotensive anesthetized rats at 1 ug/kg (i.v.) for 1.5 min; format: functional
In short: as §1

[31] = tested on: Rattus norvegicus; test: Inhibition of angiotensin I induced blood pressure in normotensive anesthetized rats at 30 ug/kg (i.v.) for 75 min; format: functional
In short: as §1

[32] = tested on: Rattus norvegicus; test: Inhibition of angiotensin I induced blood pressure in normotensive anesthetized rats at 10 ug/kg (i.v.) for 10 min; format: functional
In short: as §1

[33] = tested on: Rattus norvegicus; test: Inhibition of angiotensin I induced blood pressure in normotensive anesthetized rats at 30 ug/kg (i.v.) for 60 min; format: functional
In short: as §1

[34] = tested on: Rattus norvegicus; test: Inhibition of angiotensin I induced blood pressure in normotensive anesthetized rats at 10 ug/kg (i.v.) for 5 min; format: functional
In short: as §1

[35] = tested on: Rattus norvegicus; test: Inhibition of angiotensin I induced blood pressure in normotensive anesthetized rats at 1 ug/kg (i.v.) for 10 min; format: functional
In short: as §1

IC50 [1]: 6 nM
SMILES: NCCCCC(NC(=O)C1CCC1)C(=O)NC(Cc1ccccc1)C(=O)CCC(=O)N1CCCC1C(=O)O (centres undefined)

SMILES: C[C@H](NC(=O)[C@H](Cc1ccccc1)NC(=O)[C@H](CCCCN)NC(=O)[C@@H]1NCCC1=O)C(=O)N1CCC[C@H]1C(=O)O (H-[X3]KFAP-OH)
IC50 [2]: 87.3 nM

SMILES: CC[C@H](C)[C@H](NC(=O)[C@H](CCC(N)=O)NC(=O)[C@@H]1CCCN1C(=O)CNC(=O)[C@@H]1CCCN1C(=O)[C@H](Cc1c[nH]c2ccccc12)NC(=O)[C@@H]1CCC(=O)N1)C(=O)N1CCC[C@H]1C(=O)N1CCC[C@H]1C(=O)O ([pGlu]WPGPQIPP-OH)
IC50 [1]: 1900 nM

SMILES: C[C@H](CS)C(=O)N1CCC[C@H]1C(=O)O [CAPTOPRIL]
Inhibition over time [3]: 0%
Inhibition over time [4]: 8.3%
Inhibition over time [5]: 83.5%
Inhibition over time [6]: 71.5%
Inhibition over time [7]: 78.3%
Inhibition over time [8]: 18.7%
Inhibition over time [9]: 1.8%
Inhibition over time [10]: 27.3%
Inhibition over time [11]: 0%
Inhibition over time [12]: 0%
Inhibition over time [13]: 8.3%
Inhibition over time [14]: 60.5%
Inhibition over time [15]: 51.1%

Time [16]: 40 min
IC50 [1]: 340 nM
Time [17]: 20 min
Time [18]: 24 h
half-life [19]: < 5 min
half-life [20]: > 1 h
half-life [21]: 0.333 h
half-life [22]: 22 h
Time [23]: 5 h
SMILES: NCCCC[C@H](NC(=O)[C@@H]1CCCN1C(=O)CNC(=O)[C@@H]1CCCN1C(=O)[C@H](Cc1ccc(O)cc1)NC(=O)C1CCC1)C(=O)N[C@@H](Cc1ccccc1)C(=O)NCC(=O)N1CCC[C@H]1C(=O)O (Cyclobutanecarbonyl-YPGPKFGP-OH)

Time [16]: 300 min
IC50 [1]: 3.4 nM
Time [17]: 60 min
Time [18]: 20 h
half-life [19]: 5 min
half-life [21]: 1 h
half-life [22]: 22 h
SMILES: NCCCC[C@H](NC(=O)[C@@H]1CCCN1C(=O)CCC(=O)[C@@H]1CCCN1C(=O)[C@H](Cc1ccc(O)cc1)NC(=O)C1CCC1)C(=O)N[C@@H](Cc1ccccc1)C(=O)CCC(=O)N1CCC[C@H]1C(=O)O (Cyclobutanecarbonyl-Y[X1]PK[X2]P-OH)
Inhibition over time [24]: 7.8%
Inhibition over time [7]: 79.5%
Inhibition over time [25]: 0%
Inhibition over time [26]: 0%
Inhibition over time [27]: 39.5%
Inhibition over time [11]: 17.3%
Inhibition over time [28]: 0%
Inhibition over time [29]: 0%
Inhibition over time [30]: 24.3%
Inhibition over time [31]: 12.5%
Inhibition over time [13]: 31.5%
Inhibition over time [32]: 14.5%
Inhibition over time [14]: 45%
Inhibition over time [33]: 15.3%
Inhibition over time [34]: 23.5%
Inhibition over time [35]: 0%

SMILES: C[C@H](NC(=O)[C@H](Cc1ccccc1)NC(=O)[C@H](CCCCN)NC(=O)C1CCC1)C(=O)N1CCC[C@H]1C(=O)O (Cyclobutanecarbonyl-KFAP-OH)
IC50 [1]: 40 nM
